From ChEMBL document CHEMBL1125520, “Improved brain delivery of AZT using a glycosyl phosphotriester prodrug” (1992) come the findings set out here.

Assay [1] has as its system Mus musculus. Briefly: In Vivo detection in Mice plasma after oral administration of 41.63 mg/kg detected in the form of AZT phosphodiester 2 after 48 hr. The class given is functional, organism-based. Details: dose 41.63 mg/kg.
Assay [2] is filed under the species Mus musculus. The assay can be described thus: Concentration of external nucleoside in mouse brain. The class given is functional. In outline:
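Male Swiss mice (6 weeks, 18–20 g) dosed by oral gavage in saline vehicle at 20 mg/kg AZT or molar equivalent (3 mM, 1.5 µmol/mouse). Brains taken 0.5–48 h post-dose, homogenized in acetonitrile–water 3:1, centrifuged, lyophilized and filtered. Analysed by column-switching C18 HPLC with diode-array detection against spiked standards and vehicle controls. Three mice per time point, triplicates; not recovery-corrected.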

The subject of assay [3] is Mus musculus. Briefly: In Vivo detection of total AZT in Mice brains after oral administration of 41.63 mg/kg after 8 hr. It is filed as functional. In a few lines: (§1)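 Male Swiss mice (18–20 g) dosed orally with a 3 mM solution in […] vehicle; decapitated at 0.5–48 h. Brains were homogenized in acetonitrile-water (3:1), centrifuged at 6000g for 40 min at 4 °C, lyophilized, redissolved in water and filtered (0.45 µm). Reversed-phase C18 column-switching HPLC with diode-array detection; standard spiking; vehicle-fed controls. Three mice per point, triplicates.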

Assay [4] relates to Mus musculus. Briefly: In Vivo detection in Mice brains after oral administration of 41.63 mg/kg detected in the form of AZT phosphodiester 2 after 8 hr. It is filed as functional.
Assay [5] relates to Mus musculus. Briefly: In Vivo detection in Mice brains after oral administration of 41.63 mg/kg detected in the form of AZT after 48 hr. The class given is functional.
Assay [6] has as its system Mus musculus. The assay can be described thus: In Vivo detection in Mice brains after oral administration of 41.63 mg/kg detected in the form of AZT after 4 hr. The class given is functional.
Assay [7] concerns Mus musculus. Briefly: In Vivo detection in Mice brains after oral administration of 41.63 mg/kg detected in the form of AZT phosphodiester 2 after 0.5 hr. It is filed as functional.
Assay [8] has as its system Mus musculus. Briefly: In Vivo detection in Mice brains after oral administration of 41.63 mg/kg detected in the form of AZT 5`-P after 4 hr. The class given is functional.
For assay [9], the system named is Mus musculus. Briefly: In Vivo detection of total AZT in Mice plasma after oral administration of 41.63 mg/kg after 2 hr. It is filed as functional, organism-based. Also noted: dose 41.63 mg/kg. In a few lines:
(§2)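 Male Swiss mice (18–20 g, six weeks old) given the test substance or vehicle ([…]) by gavage as a 3 mM solution (1.5 µmol/mouse). Aortic blood was collected into heparinized tubes at 0.5–48 h and centrifuged at 13000g for 10 min. Plasma was stored at -22 °C and analysed by HPLC. Three mice were used per time point, in triplicate. Values were not corrected for recovery.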

Assay [10] deals with Mus musculus. The assay can be described thus: In Vivo detection of total AZT in Mice brains after oral administration of 41.63 mg/kg after 2 hr. It is filed as functional. In a few lines:
as §1

The subject of assay [11] is Mus musculus. Briefly: In Vivo detection of total AZT in Mice brains after oral administration of 41.63 mg/kg after 0.5 hr. It is filed as functional. In a few lines: as §1
For assay [12], the system named is Mus musculus. Briefly: In Vivo detection in Mice plasma after oral administration of 41.63 mg/kg detected in the form of AZT after 48 hr. It is filed as functional, organism-based. Also noted: dose 41.63 mg/kg.
Assay [13] concerns Mus musculus. The assay can be described thus: In Vivo detection in Mice brains after oral administration of 41.63 mg/kg detected in the form of AZT phosphodiester 2 after 2 hr. It is filed as functional.
The test system of assay [14] is Mus musculus. The assay can be described thus: In Vivo detection in Mice brains after oral administration of 41.63 mg/kg detected in the form of AZT phosphodiester 2 after 4 hr. It is filed as functional.
Assay [15] has as its system Mus musculus. The assay can be described thus: In Vivo detection in Mice plasma after oral administration of 41.63 mg/kg detected in the form of AZT phosphodiester 2 after 0.5 hr. The class given is functional, organism-based. Details: dose 41.63 mg/kg.
Assay [16] concerns Mus musculus. The assay can be described thus: In Vivo detection in Mice plasma after oral administration of 41.63 mg/kg detected in the form of AZT after 2 hr. The class given is functional, organism-based. Also noted: dose 41.63 mg/kg.
Assay [17] deals with Mus musculus. Briefly: In Vivo detection of total AZT in Mice plasma after oral administration of 41.63 mg/kg after 4 hr. The class given is functional, organism-based. Details: dose 41.63 mg/kg. In outline:
as §2

Assay [18] has as its system Mus musculus. Briefly: In Vivo detection in Mice plasma after oral administration of 41.63 mg/kg detected in the form of AZT 5`-P after 0.5 hr. The class given is functional, organism-based. Details: dose 41.63 mg/kg.
Assay [19] relates to Mus musculus. Briefly: In Vivo detection in Mice brains after oral administration of 41.63 mg/kg detected in the form of AZT after 2 hr. It is filed as functional.
The subject of assay [20] is Mus musculus. The assay can be described thus: In Vivo detection of total AZT in Mice plasma after oral administration of 58.33 mg/kg after 48 hr. The class given is functional, organism-based. Details: dose 58.33 mg/kg. In a few lines:
as §2

For assay [21], the system named is Mus musculus. Briefly: In Vivo detection in Mice brains after oral administration of 58.33 mg/kg detected in the form of AZT 5`-P after 48 hr. The class given is functional.
The test system of assay [22] is Mus musculus. The assay can be described thus: In Vivo detection in Mice brains after oral administration of 58.33 mg/kg detected in the form of AZT phosphodiester 3 after 48 hr. It is filed as functional.
Assay [23] relates to Mus musculus. Briefly: In Vivo detection in Mice brains after oral administration of 58.33 mg/kg detected in the form of AZT phosphodiester 3 after 24 hr. It is filed as functional.
For assay [24], the system named is Mus musculus. Briefly: In Vivo detection in Mice brains after oral administration of 58.33 mg/kg detected in the form of AZT phosphodiester 2 after 24 hr. It is filed as functional.
Assay [25] concerns Mus musculus. Briefly: In Vivo detection in Mice plasma after oral administration of 58.33 mg/kg detected in the form of AZT after 48 hr. It is filed as functional, organism-based. Details: dose 58.33 mg/kg. In a few lines:
as §2

Assay [26] concerns Mus musculus. The assay can be described thus: In Vivo detection of total AZT in Mice brains after oral administration of 58.33 mg/kg after 2 hr. It is filed as functional. In outline: as §1
The subject of assay [27] is Mus musculus. Briefly: In Vivo detection in Mice plasma after oral administration of 58.33 mg/kg detected in the form of AZT phosphodiester 2 after 1 hr. It is filed as functional, organism-based. Details: dose 58.33 mg/kg. In a few lines: as §2
Assay [28] deals with Mus musculus. The assay can be described thus: In Vivo detection in Mice brains after oral administration of 58.33 mg/kg detected in the form of AZT 5`-P after 2 hr. The class given is functional.
Assay [29] concerns Mus musculus. Briefly: In Vivo detection in Mice plasma after oral administration of 58.33 mg/kg detected in the form of AZT 5`-P after 48 hr. Details: dose 58.33 mg/kg. It is filed as functional, organism-based.
For assay [30], the system named is Mus musculus. Briefly: In Vivo detection in Mice plasma after oral administration of 58.33 mg/kg detected in the form of AZT 5`-P after 24 hr. It is filed as functional, organism-based. Details: dose 58.33 mg/kg.
In assay [31] the test system is Mus musculus. The assay can be described thus: In Vivo detection of total AZT in Mice brains after oral administration of 58.33 mg/kg after 8 hr. The class given is functional. In outline:
as §1

Assay [32] relates to Mus musculus. Briefly: In Vivo detection in Mice brains after oral administration of 58.33 mg/kg detected in the form of AZT phosphodiester 3 after 1 hr. The class given is functional.
Assay [33] concerns Mus musculus. Briefly: In Vivo detection in Mice plasma after oral administration of 58.33 mg/kg detected in the form of AZT phosphodiester 3 after 1 hr. Also noted: dose 58.33 mg/kg. The class given is functional, organism-based. In a few lines: as §2
Assay [34] relates to Mus musculus. Briefly: In Vivo detection of total AZT in Mice plasma after oral administration of 58.33 mg/kg after 1 hr. The class given is functional, organism-based. Also noted: dose 58.33 mg/kg. In outline:
as §2

Assay [35] concerns Mus musculus. Briefly: In Vivo detection in Mice plasma after oral administration of 58.33 mg/kg detected in the form of AZT 5`-P after 4 hr. It is filed as functional, organism-based. Details: dose 58.33 mg/kg.
In assay [36] the test system is Mus musculus. Briefly: In Vivo detection of total AZT in Mice plasma after oral administration of 58.33 mg/kg after 8 hr. The class given is functional, organism-based. Also noted: dose 58.33 mg/kg. In outline: as §2
For assay [37], the system named is Mus musculus. Briefly: In Vivo detection in Mice brains after oral administration of 58.33 mg/kg detected in the form of AZT phosphodiester 3 after 8 hr. The class given is functional.
In assay [38] the test system is Mus musculus. The assay can be described thus: In Vivo detection in Mice plasma after oral administration of 58.33 mg/kg detected in the form of AZT after 4 hr. The class given is functional, organism-based. Also noted: dose 58.33 mg/kg.

Regarding `Cc1cn([C@H]2C[C@H](N=[N+]=[N-])[C@@H](COP(=O)(O)OCCO[C@H]3O[C@H](CO)[C@@H](O)[C@H](O)[C@@H]3O)O2)c(=O)[nH]c1=O`, the Plasma content in the assay with Mus musculus [1] came to 0 nM ml-1; in the assay on Mus musculus [9], 19.7 nM ml-1; with Mus musculus [12], 0 nM ml-1; in the assay with Mus musculus [15] it was 4.5 nM ml-1; with Mus musculus [16] it was 3.1 nM ml-1; with Mus musculus [17] it was 6.7 nM ml-1. In the assay with Mus musculus [18], this molecule yielded a Plasma content of 20.4 nM ml-1. Also, the External nucleoside in the assay listed under Mus musculus [2] amounted to 8000 nM/g. Moreover, the Brain content in the assay with Mus musculus [3] was found to be 43.1 nM ml-1; in the assay on Mus musculus [4] it was 8.9 nmol/g; with Mus musculus [5], 0.8 nmol/g; in the assay on Mus musculus [6], 0.9 nmol/g; in the assay on Mus musculus [7], 5.8 nM ml-1; in the assay on Mus musculus [8], 59.3 nmol/g. For the same molecule, the Brain content with Mus musculus [10] was found to be 26.2 nM ml-1; in the assay on Mus musculus [11] it was 38.6 nM ml-1; in the assay with Mus musculus [13], 5.2 nM ml-1; with Mus musculus [14] it was 7.9 nM ml-1; in the assay on Mus musculus [19], 1.2 nmol/g.

Turning to `CCCCCCCCCCCCCCCCOP(=O)(OCCO[C@H]1O[C@H](CO)[C@@H](O)[C@H](O)[C@@H]1O)OCC1OC(n2cc(C)c(=O)[nH]c2=O)CC1N=[N+]=[N-]` (stereo partly drawn), the Plasma content with Mus musculus [20] came to 14.2 nM ml-1; with Mus musculus [25] it was 0 nM ml-1; with Mus musculus [27] it was 0 nM ml-1; with Mus musculus [29], 14.2 nM ml-1; with Mus musculus [30], 28.5 nM ml-1; in the assay on Mus musculus [33], 0 nM ml-1. For the same molecule, the Plasma content with Mus musculus [34] came to 14 nM ml-1; with Mus musculus [35], 3 nM ml-1; in the assay on Mus musculus [36], 26.3 nM ml-1; in the assay with Mus musculus [38] it was 2.3 nM ml-1. Also, the Brain content in the assay on Mus musculus [21] is 58.6 nmol/g; in the assay on Mus musculus [22], 0 nmol/g; with Mus musculus [23], 0 nmol/g; in the assay on Mus musculus [24], 5.2 nmol/g; in the assay with Mus musculus [26], 140.8 nM ml-1; with Mus musculus [28], 133 nmol/g. For the same molecule, the Brain content was 113 nmol/g in the assay on Mus musculus [31], 0 nmol/g in the assay on Mus musculus [32] and 0 nM ml-1 with Mus musculus [37].
